Reference: ChEMBL document CHEMBL1649165, “Activity profile in vitro of micafungin against Spanish clinical isolates of common and emerging species of yeasts and molds” (2009)
Values after ≈ are worked out from the molar mass of the structure shown.

What was measured:
Format in all cases: functional
[1] = tested on: Candida tropicalis; assay: Antimicrobial activity against Candida tropicalis by broth microdilution method
How it was run: (§1)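 Clinical isolates from human patients, tested by broth microdilution using the AFST-EUCAST reference procedure for fermentative yeasts. The MIC was read per that reference method.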

[2] = tested on: Nakaseomyces glabratus; assay: Antimicrobial activity against Candida glabrata by broth microdilution method; how it was run: as §1
[3] = tested on: Pichia kudriavzevii; assay: Antimicrobial activity against Candida krusei by broth microdilution method; how it was run: as §1
[4] = tested on: Clavispora lusitaniae; assay: Antimicrobial activity against Candida lusitaniae by broth microdilution method; how it was run: as §1
[5] = tested on: Diutina rugosa; assay: Antimicrobial activity against Candida rugosa by broth microdilution method; how it was run: as §1
[6] = tested on: Debaryomyces hansenii; assay: Antimicrobial activity against Candida famata by broth microdilution method; how it was run: as §1
[7] = tested on: [Candida] inconspicua; assay: Antimicrobial activity against Candida inconspicua by broth microdilution method; conditions: Pichia inconspicua; how it was run: as §1
[8] = tested on: [Candida] zeylanoides; assay: Antimicrobial activity against Candida zeylanoides by broth microdilution method; conditions: Dujonia zeylanoides; how it was run: as §1
[9] = tested on: Magnusiomyces capitatus; assay: Antimicrobial activity against Dipodascus capitatus by broth microdilution method
[10] = tested on: Yarrowia lipolytica; assay: Antimicrobial activity against Yarrowia lipolytica by broth microdilution method
[11] = tested on: Geotrichum candidum; assay: Antimicrobial activity against Galactomyces geotrichum by broth microdilution method
[12] = tested on: Cryptococcus deneoformans; assay: Antimicrobial activity against Cryptococcus neoformans var. neoformans by broth microdilution method
How it was run: (§2)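 Clinical isolates of nonfermentative yeasts, tested by broth microdilution following EUCAST recommendations. The only change from that method was a minor modification to improve growth.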

[13] = tested on: Trichosporon inkin; assay: Antimicrobial activity against Trichosporon inkin by broth microdilution method
How it was run: (§3)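 Nonfermentative yeast clinical isolates (Rhodotorula, Trichosporon) tested by broth microdilution. The EUCAST yeast recommendations were followed strictly, with one minor modification to improve growth. MIC was read as the endpoint.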

[14] = tested on: Trichosporon ovoides; assay: Antimicrobial activity against Trichosporon ovoides by broth microdilution method; how it was run: as §3
[15] = tested on: Naganishia albida; assay: Antimicrobial activity against Cryptococcus albidus by broth microdilution method; how it was run: as §2
[16] = tested on: Ustilago; assay: Antimicrobial activity against Ustilago spp by broth microdilution method
[17] = tested on: Papiliotrema laurentii; assay: Antimicrobial activity against Cryptococcus laurentii by broth microdilution method; how it was run: as §2
[18] = tested on: Trichosporon; assay: Antimicrobial activity against Trichosporon spp. by broth microdilution method; how it was run: as §3
[19] = tested on: Aspergillus flavus; assay: Antimicrobial activity against Aspergillus flavus by broth microdilution method
How it was run: (§4)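 Clinical mould isolates, tested by broth microdilution using the AFST-EUCAST reference method for filamentous fungi. For echinocandins, the endpoint was the minimum effective concentration: the lowest drug concentration giving aberrant hyphal growth, read with an inverted microscope.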

[20] = tested on: Aspergillus niger; assay: Antimicrobial activity against Aspergillus niger by broth microdilution method; how it was run: as §4
[21] = tested on: Aspergillus nidulans; assay: Antimicrobial activity against Aspergillus nidulans by broth microdilution method; how it was run: as §4
[22] = tested on: Aspergillus sydowii; assay: Antimicrobial activity against Aspergillus sydowii by broth microdilution method; how it was run: as §4
[23] = tested on: Aspergillus versicolor; assay: Antimicrobial activity against Aspergillus versicolor by broth microdilution method; how it was run: as §4
[24] = tested on: Aspergillus ochraceus; assay: Antimicrobial activity against Aspergillus ochraceus by broth microdilution method; how it was run: as §4
[25] = tested on: Aspergillus glaucus; assay: Antimicrobial activity against Aspergillus glaucus by broth microdilution method; how it was run: as §4
[26] = tested on: Aspergillus; assay: Antimicrobial activity against Aspergillus spp. by broth microdilution method; how it was run: as §4
[27] = tested on: Penicillium; assay: Antimicrobial activity against Penicillium spp. by broth microdilution method
How it was run: (§5)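 Filamentous fungus clinical isolates tested by the AFST-EUCAST reference broth microdilution method for moulds. For echinocandins, the endpoint was the minimum effective concentration: the lowest drug concentration giving aberrant hyphal growth, read with an inverted microscope.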

[28] = tested on: Fusarium solani; assay: Antimicrobial activity against Fusarium solani by broth microdilution method; how it was run: as §5
[29] = tested on: Acremonium sp.; assay: Antimicrobial activity against Acremonium sp.by broth microdilution method; how it was run: as §4
[30] = tested on: Trichoderma; assay: Antimicrobial activity against Trichoderma spp. by broth microdilution method; how it was run: as §5
[31] = tested on: Phialemonium curvatum; assay: Antimicrobial activity against Phialemonium curvatum by broth microdilution method; conditions: Thyridium curvatum; how it was run: as §5
[32] = tested on: Fusarium equiseti; assay: Antimicrobial activity against Fusarium equiseti by broth microdilution method; how it was run: as §4
[33] = tested on: Coprinellus domesticus; assay: Antimicrobial activity against Hormographiella verticillata by broth microdilution method; how it was run: as §5
[34] = tested on: Aureobasidium pullulans; assay: Antimicrobial activity against Aureobasidium pullulans by broth microdilution method
[35] = tested on: Hortaea werneckii; assay: Antimicrobial activity against Hortaea werneckii by broth microdilution method
[36] = tested on: Lichtheimia corymbifera; assay: Antimicrobial activity against Mycocladus corymbiferus by broth microdilution method; how it was run: as §5
[37] = tested on: Rhizopus arrhizus; assay: Antimicrobial activity against Rhizopus oryzae by broth microdilution method; how it was run: as §5
[38] = tested on: Mucor; assay: Antimicrobial activity against Mucor spp.by broth microdilution method; how it was run: as §5
[39] = tested on: Saksenaea vasiformis; assay: Antimicrobial activity against Saksenaea vasiformis by broth microdilution method; how it was run: as §5
[40] = tested on: Exophiala jeanselmei; assay: Antimicrobial activity against Exophiala jeanselmei by broth microdilution method

C[C@@H]1[C@H](O)[C@@H](C)/C=C/C=C/C=C/C=C/C=C/C=C/C=C/[C@H](O[C@@H]2O[C@H](C)[C@@H](O)[C@H](N)[C@@H]2O)C[C@@H]2O[C@](O)(C[C@@H](O)C[C@@H](O)[C@H](O)CC[C@@H](O)C[C@@H](O)CC(=O)O[C@H]1C)C[C@H](O)[C@H]2C(=O)O [AMPHOTERICIN B]
MIC50 [1]: 0.12 µg/mL (≈ 0.13 µM)
MIC90 [1]: 0.25 µg/mL (≈ 0.271 µM)
MIC50 [2]: 0.12 µg/mL (≈ 0.13 µM)
MIC90 [2]: 0.25 µg/mL (≈ 0.271 µM)
MIC50 [3]: 0.5 µg/mL (≈ 0.541 µM)
MIC90 [3]: 0.5 µg/mL (≈ 0.541 µM)
MIC50 [4]: 0.06 µg/mL (≈ 0.0649 µM)
MIC90 [4]: 0.12 µg/mL (≈ 0.13 µM)
MIC50 [5]: 0.12 µg/mL (≈ 0.13 µM)
MIC90 [5]: 1 µg/mL (≈ 1.08 µM)
MIC50 [6]: 0.12 µg/mL (≈ 0.13 µM)
MIC90 [6]: 1 µg/mL (≈ 1.08 µM)
MIC50 [7]: 0.12 µg/mL (≈ 0.13 µM)
MIC90 [7]: 1 µg/mL (≈ 1.08 µM)
MIC50 [8]: 0.12 µg/mL (≈ 0.13 µM)
MIC90 [8]: 1 µg/mL (≈ 1.08 µM)
MIC50 [9]: 0.5 µg/mL (≈ 0.541 µM)
MIC90 [9]: 0.5 µg/mL (≈ 0.541 µM)
MIC50 [10]: 0.5 µg/mL (≈ 0.541 µM)
MIC90 [10]: 0.5 µg/mL (≈ 0.541 µM)
MIC50 [11]: 0.25 µg/mL (≈ 0.271 µM)
MIC90 [11]: 0.5 µg/mL (≈ 0.541 µM)
MIC50 [12]: 0.12 µg/mL (≈ 0.13 µM)
MIC90 [12]: 2 µg/mL (≈ 2.16 µM)
MIC50 [13]: 0.12 µg/mL (≈ 0.13 µM)
MIC90 [13]: 1 µg/mL (≈ 1.08 µM)
MIC50 [14]: 0.5 µg/mL (≈ 0.541 µM)
MIC90 [14]: 8 µg/mL (≈ 8.66 µM)
MIC50 [15]: 0.5 µg/mL (≈ 0.541 µM)
MIC90 [15]: 8 µg/mL (≈ 8.66 µM)
MIC50 [16]: 0.5 µg/mL (≈ 0.541 µM)
MIC90 [16]: 8 µg/mL (≈ 8.66 µM)
MIC50 [17]: 0.5 µg/mL (≈ 0.541 µM)
MIC90 [17]: 8 µg/mL (≈ 8.66 µM)
MIC50 [18]: 0.5 µg/mL (≈ 0.541 µM)
MIC90 [18]: 8 µg/mL (≈ 8.66 µM)
MIC50 [19]: 1 µg/mL (≈ 1.08 µM)
MIC90 [19]: 2 µg/mL (≈ 2.16 µM)
MIC50 [20]: 0.25 µg/mL (≈ 0.271 µM)
MIC90 [20]: 0.25 µg/mL (≈ 0.271 µM)
MIC50 [21]: 1 µg/mL (≈ 1.08 µM)
MIC90 [21]: 4 µg/mL (≈ 4.33 µM)
MIC50 [22]: 1 µg/mL (≈ 1.08 µM)
MIC90 [22]: 2 µg/mL (≈ 2.16 µM)
MIC50 [23]: 1 µg/mL (≈ 1.08 µM)
MIC90 [23]: 2 µg/mL (≈ 2.16 µM)
MIC50 [24]: 0.5 µg/mL (≈ 0.541 µM)
MIC90 [24]: > 16 µg/mL
MIC50 [25]: 0.5 µg/mL (≈ 0.541 µM)
MIC90 [25]: > 16 µg/mL
MIC50 [26]: 0.5 µg/mL (≈ 0.541 µM)
MIC90 [26]: > 16 µg/mL
MIC50 [27]: 0.5 µg/mL (≈ 0.541 µM)
MIC90 [27]: 2 µg/mL (≈ 2.16 µM)
MIC50 [28]: 1 µg/mL (≈ 1.08 µM)
MIC90 [28]: 2 µg/mL (≈ 2.16 µM)
MIC50 [29]: 4 µg/mL (≈ 4.33 µM)
MIC90 [29]: > 16 µg/mL
MIC50 [30]: 0.5 µg/mL (≈ 0.541 µM)
MIC90 [30]: > 16 µg/mL
MIC50 [31]: 0.5 µg/mL (≈ 0.541 µM)
MIC90 [31]: > 16 µg/mL
MIC50 [32]: 0.5 µg/mL (≈ 0.541 µM)
MIC90 [32]: > 16 µg/mL
MIC50 [33]: 0.5 µg/mL (≈ 0.541 µM)
MIC90 [33]: > 16 µg/mL
MIC50 [34]: 0.25 µg/mL (≈ 0.271 µM)
MIC90 [34]: 1 µg/mL (≈ 1.08 µM)
MIC50 [35]: 0.25 µg/mL (≈ 0.271 µM)
MIC90 [35]: 1 µg/mL (≈ 1.08 µM)
MIC50 [36]: 0.12 µg/mL (≈ 0.13 µM)
MIC90 [36]: 0.25 µg/mL (≈ 0.271 µM)
MIC50 [37]: 0.5 µg/mL (≈ 0.541 µM)
MIC90 [37]: 2 µg/mL (≈ 2.16 µM)
MIC50 [38]: 0.12 µg/mL (≈ 0.13 µM)
MIC90 [38]: 1 µg/mL (≈ 1.08 µM)
MIC50 [39]: 2 µg/mL (≈ 2.16 µM)
MIC90 [39]: > 16 µg/mL
MIC50 [40]: 0.25 µg/mL (≈ 0.271 µM)
MIC90 [40]: 1 µg/mL (≈ 1.08 µM)
